Format in all cases: ADME
Data set [1] can be described thus: Half-life in rat blood evaluated by enzymatic hydrolysis. Put shortly:
(§1)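 Incubation in fresh heparinized male Sprague-Dawley rat blood (used within 30 min) at 37.0 ± 0.1 °C, compound added in methanol at 1:10. Timed samples were quenched in cold methanol and centrifuged; the supernatant (12 µM final) was analysed by HPLC for ester and acid metabolite.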

Data set [2] can be described thus: Half-life was evaluated by chemical hydrolysis. Put shortly: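 pH 12.0 buffer (0.01 N NaOH, isotonic phosphate 0.5 mM) at 37.0 ± 0.1 °C, with an initial ester concentration of 120 µM. Timed samples were quenched 1:10 in cold methanol (12 µM final) and analysed by HPLC. The pseudo-first-order rate constant came from a linear regression of ln(peak area) versus time, and the half-life was derived from it.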

Data set [3] is described as follows: Evaluated for apparent pseudo first-order hydrolytic rate constant(K) in chemical hydrolysis.
Data set [4] is filed under the species Rattus norvegicus. As to the kind of experiment: Evaluation of apparent pseudo-first-order hydrolytic rate constant(k) by enzymatic hydrolysis in rat blood at 37+/-0.1 degree Centigrade. Put shortly: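 Freshly drawn heparinized blood from male Sprague-Dawley rats, used within 30 min. Compound in methanol (0.1 mL) was mixed with blood (0.9 mL) at 37.0 ± 0.1 °C. Timed aliquots were mixed with cold methanol, frozen and centrifuged (24 000 rpm, 3 min), giving a final sample concentration of 12 µM. Ester loss was followed by HPLC of the supernatant, and the pseudo-first-order k was obtained from ln(peak area) versus time.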

Data set [5] can be described thus: Half-life in rat blood; evaluated by enzymatic hydrolysis. Put shortly: as §1

What is called half-life is the time needed for the level to fall by half in the phase considered. Consider `CC(C)(C)NCC(O)c1cc2cccc(CC(=O)OCCC34C[C@H]5C[C@@H](C3)C[C@@H](C4)C5)c2o1` (some centres undefined), for which the half-life in data set [1] is under 0.15 min; in data set [2] it was 150 min. Besides, in data set [3], the k turned out to be 0.0016 min⁻¹.

On to `CC(C)OC(=O)Cc1cccc2cc(C(O)CNC(C)(C)C)oc12` (centres undefined), for which the half-life in data set [1] came to 16.6 min; in data set [2], 45.7 min. Besides, the results for the k in data set [4] and in data set [3] were 0.0417 min⁻¹ and 0.015 min⁻¹, respectively.

Regarding `COC(=O)Cc1cccc2cc(C(O)CNC(C)(C)C)oc12` (centres undefined), the half-life in data set [1] is under 0.15 min; in data set [2], 7.2 min. The k in data set [3] is 0.096 min⁻¹.

Regarding `CC(C)(C)NCC(O)c1cc2cccc(CC(=O)OC3CCCCC3)c2o1` (centres undefined), the half-life in data set [1] came out at 6.2 min; in data set [2], 15.2 min. The k in data set [4] is 0.111 min⁻¹; in data set [3], 0.045 min⁻¹.

Consider `CCOC(=O)Cc1cccc2cc(C(O)CNC(C)(C)C)oc12` (centres undefined), for which the figures for the half-life in data set [5] and in data set [2] were under 0.15 min and 8.2 min, respectively. Further, the k in data set [3] was determined as 0.084 min⁻¹.

For `CC(C)(C)NCC(O)c1cc2cccc(CC(=O)OC(C)(C)C)c2o1` (centres undefined), the values for the half-life in data set [1] and in data set [2] were 99 min and 75.7 min, respectively. Moreover, the k in data set [4] stood at 0.007 min⁻¹; in data set [3] it was 0.091 min⁻¹.

Take `CSCOC(=O)Cc1cccc2cc(C(O)CNC(C)(C)C)oc12` (centres undefined): the half-life in data set [1] is under 0.15 min; in data set [2], 25 min. The k in data set [3] amounted to 0.027 min⁻¹.

For the origin of these results see ChEMBL document CHEMBL1133717, “Soft drugs. 12. Design, synthesis, and evaluation of soft bufuralol analogues” (J Med Chem, 2000).
